System: U2OS
Assay: Multiplex assay against U2OS
Type: toxicity, cell-based
Settings: human
How it was run: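 Hoechst33342, BioTracker Green Microtubule Cytoskeleton Dye, MitoTracker Red and Annexin V Alexa Fluor 680 were added to live cells at seeding, and imaging on a CQ1 microscope at 37°C and 5% CO2 followed compound addition. Gating by CellPathfinder machine learning separated cells into Hoechst high-intensity objects or normal cells, then normal cells into healthy, pyknosed or fragmented nuclei, then pyknosed cells into mitotic or apoptotic. Per cents of healthy-nucleus cells are reported for the tubulin, mitochondrial-mass and membrane-permeability phenotypes.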

[1] = 12 h, 1 µM, compound concentration 1 uM, replicate 1
[2] = 12 h, 1 µM, compound concentration 1 uM, replicate 2
[3] = 12 h, 10 µM, compound concentration 10 uM, replicate 1
[4] = 12 h, 10 µM, compound concentration 10 uM, replicate 2
[5] = 24 h, 1 µM, compound concentration 1 uM, replicate 1
[6] = 24 h, 1 µM, compound concentration 1 uM, replicate 2
[7] = 24 h, 10 µM, compound concentration 10 uM, replicate 1
[8] = 24 h, 10 µM, compound concentration 10 uM, replicate 2
[9] = 48 h, 1 µM, compound concentration 1 uM, replicate 1
[10] = 48 h, 1 µM, compound concentration 1 uM, replicate 2
[11] = 48 h, 10 µM, compound concentration 10 uM, replicate 1
[12] = 48 h, 10 µM, compound concentration 10 uM, replicate 2

CCc1nn(CCCN2CCN(c3cccc(Cl)c3)CC2)c(=O)n1CCOc1ccccc1.Cl [NEFAZODONE HYDROCHLORIDE]
Population Apoptotic (%) [1]: 42%
Population Fragmented Nuclei (%) [1]: 11%
Population Healthy Nuclei (%) [1]: 67%
Population Hoechst High Intensity Objects (%) [1]: 9%
Population Membrane Permeable-Phenotype (%) [1]: 1%
Population Mitochondria Different-Phenotype (%) [1]: 27%
Population Mitotic Cells (%) [1]: 57%
Population Normal (%) [1]: 90%
Population Pyknosed Nuclei (%) [1]: 20%
Population Tubulin-Different-Phenotype (%) [1]: 28%
Population Apoptotic (%) [2]: 0%
Population Fragmented Nuclei (%) [2]: 8%
Population Healthy Nuclei (%) [2]: 89%
Population Hoechst High Intensity Objects (%) [2]: 6%
Population Membrane Permeable-Phenotype (%) [2]: 3%
Population Mitochondria Different-Phenotype (%) [2]: 9%
Population Mitotic Cells (%) [2]: 100%
Population Normal (%) [2]: 93%
Population Pyknosed Nuclei (%) [2]: 1%
Population Tubulin-Different-Phenotype (%) [2]: 29%
Total Cell Count [2]: 68
Population Apoptotic (%) [3]: 71%
Population Fragmented Nuclei (%) [3]: 13%
Population Healthy Nuclei (%) [3]: 55%
Population Hoechst High Intensity Objects (%) [3]: 5%
Population Membrane Permeable-Phenotype (%) [3]: 56%
Population Mitochondria Different-Phenotype (%) [3]: 100%
Population Mitotic Cells (%) [3]: 28%
Population Normal (%) [3]: 94%
Population Pyknosed Nuclei (%) [3]: 31%
Population Tubulin-Different-Phenotype (%) [3]: 100%
Total Cell Count [3]: 150
Population Apoptotic (%) [4]: 69%
Population Fragmented Nuclei (%) [4]: 9%
Population Healthy Nuclei (%) [4]: 69%
Population Hoechst High Intensity Objects (%) [4]: 3%
Population Membrane Permeable-Phenotype (%) [4]: 60%
Population Mitochondria Different-Phenotype (%) [4]: 97%
Population Mitotic Cells (%) [4]: 30%
Population Normal (%) [4]: 96%
Population Pyknosed Nuclei (%) [4]: 20%
Population Tubulin-Different-Phenotype (%) [4]: 97%
Total Cell Count [4]: 61
Population Apoptotic (%) [5]: 32%
Population Fragmented Nuclei (%) [5]: 10%
Population Healthy Nuclei (%) [5]: 73%
Population Hoechst High Intensity Objects (%) [5]: 6%
Population Membrane Permeable-Phenotype (%) [5]: 3%
Population Mitochondria Different-Phenotype (%) [5]: 21%
Population Mitotic Cells (%) [5]: 68%
Population Normal (%) [5]: 93%
Population Pyknosed Nuclei (%) [5]: 15%
Population Tubulin-Different-Phenotype (%) [5]: 22%
Population Apoptotic (%) [6]: 50%
Population Fragmented Nuclei (%) [6]: 8%
Population Healthy Nuclei (%) [6]: 85%
Population Hoechst High Intensity Objects (%) [6]: 2%
Population Membrane Permeable-Phenotype (%) [6]: 1%
Population Mitochondria Different-Phenotype (%) [6]: 15%
Population Mitotic Cells (%) [6]: 50%
Population Normal (%) [6]: 97%
Population Pyknosed Nuclei (%) [6]: 5%
Population Tubulin-Different-Phenotype (%) [6]: 33%
Total Cell Count [6]: 71
Population Apoptotic (%) [7]: 82%
Population Fragmented Nuclei (%) [7]: 17%
Population Healthy Nuclei (%) [7]: 49%
Population Hoechst High Intensity Objects (%) [7]: 7%
Population Membrane Permeable-Phenotype (%) [7]: 72%
Population Mitochondria Different-Phenotype (%) [7]: 98%
Population Mitotic Cells (%) [7]: 17%
Population Normal (%) [7]: 92%
Population Pyknosed Nuclei (%) [7]: 33%
Population Tubulin-Different-Phenotype (%) [7]: 100%
Total Cell Count [7]: 172
Population Apoptotic (%) [8]: 80%
Population Fragmented Nuclei (%) [8]: 22%
Population Healthy Nuclei (%) [8]: 56%
Population Hoechst High Intensity Objects (%) [8]: 1%
Population Membrane Permeable-Phenotype (%) [8]: 80%
Population Mitochondria Different-Phenotype (%) [8]: 100%
Population Mitotic Cells (%) [8]: 20%
Population Normal (%) [8]: 98%
Population Pyknosed Nuclei (%) [8]: 20%
Total Cell Count [8]: 72
Population Apoptotic (%) [9]: 46%
Population Fragmented Nuclei (%) [9]: 9%
Population Healthy Nuclei (%) [9]: 73%
Population Hoechst High Intensity Objects (%) [9]: 5%
Population Membrane Permeable-Phenotype (%) [9]: 3%
Population Mitochondria Different-Phenotype (%) [9]: 15%
Population Mitotic Cells (%) [9]: 53%
Population Normal (%) [9]: 94%
Population Pyknosed Nuclei (%) [9]: 16%
Population Tubulin-Different-Phenotype (%) [9]: 14%
Population Apoptotic (%) [10]: 16%
Population Fragmented Nuclei (%) [10]: 5%
Population Healthy Nuclei (%) [10]: 88%
Population Hoechst High Intensity Objects (%) [10]: 1%
Population Membrane Permeable-Phenotype (%) [10]: 2%
Population Mitochondria Different-Phenotype (%) [10]: 18%
Population Mitotic Cells (%) [10]: 83%
Population Normal (%) [10]: 98%
Population Pyknosed Nuclei (%) [10]: 5%
Population Tubulin-Different-Phenotype (%) [10]: 46%
Total Cell Count [10]: 67
Population Apoptotic (%) [11]: 82%
Population Fragmented Nuclei (%) [11]: 24%
Population Healthy Nuclei (%) [11]: 41%
Population Membrane Permeable-Phenotype (%) [11]: 83%
Population Mitochondria Different-Phenotype (%) [11]: 97%
Population Mitotic Cells (%) [11]: 17%
Population Pyknosed Nuclei (%) [11]: 34%
Total Cell Count [11]: 246
Population Apoptotic (%) [12]: 66%
Population Fragmented Nuclei (%) [12]: 14%
Population Healthy Nuclei (%) [12]: 43%
Population Hoechst High Intensity Objects (%) [12]: 8%
Population Membrane Permeable-Phenotype (%) [12]: 85%
Population Mitochondria Different-Phenotype (%) [12]: 100%
Population Mitotic Cells (%) [12]: 33%
Population Normal (%) [12]: 91%
Population Pyknosed Nuclei (%) [12]: 42%
Population Tubulin-Different-Phenotype (%) [12]: 100%
Total Cell Count [12]: 110

COC(=O)C1=C(C)NC(C)=C(C(=O)OCCCN2CCC(c3ccccc3)(c3ccccc3)CC2)[C@H]1c1cccc([N+](=O)[O-])c1 [NIGULDIPINE]
Population Apoptotic (%) [1]: 64%
Population Fragmented Nuclei (%) [1]: 18%
Population Healthy Nuclei (%) [1]: 58%
Population Hoechst High Intensity Objects (%) [1]: 11%
Population Membrane Permeable-Phenotype (%) [1]: 53%
Population Mitochondria Different-Phenotype (%) [1]: 96%
Population Mitotic Cells (%) [1]: 36%
Population Normal (%) [1]: 88%
Population Pyknosed Nuclei (%) [1]: 23%
Population Tubulin-Different-Phenotype (%) [1]: 96%
Total Cell Count [1]: 893
Population Apoptotic (%) [2]: 91%
Population Fragmented Nuclei (%) [2]: 6%
Population Healthy Nuclei (%) [2]: 78%
Population Hoechst High Intensity Objects (%) [2]: 9%
Population Membrane Permeable-Phenotype (%) [2]: 66%
Population Mitochondria Different-Phenotype (%) [2]: 100%
Population Mitotic Cells (%) [2]: 8%
Population Normal (%) [2]: 90%
Population Pyknosed Nuclei (%) [2]: 15%
Population Tubulin-Different-Phenotype (%) [2]: 100%
Total Cell Count [2]: 945
Population Apoptotic (%) [3]: 73%
Population Fragmented Nuclei (%) [3]: 62%
Population Healthy Nuclei (%) [3]: 4%
Population Hoechst High Intensity Objects (%) [3]: 7%
Population Mitochondria Different-Phenotype (%) [3]: 100%
Population Mitotic Cells (%) [3]: 26%
Population Normal (%) [3]: 92%
Population Pyknosed Nuclei (%) [3]: 33%
Total Cell Count [3]: 122
Population Apoptotic (%) [4]: 76%
Population Fragmented Nuclei (%) [4]: 67%
Population Healthy Nuclei (%) [4]: 3%
Population Hoechst High Intensity Objects (%) [4]: 12%
Population Membrane Permeable-Phenotype (%) [4]: 100%
Population Mitochondria Different-Phenotype (%) [4]: 50%
Population Mitotic Cells (%) [4]: 23%
Population Normal (%) [4]: 87%
Population Pyknosed Nuclei (%) [4]: 29%
Population Tubulin-Different-Phenotype (%) [4]: 100%
Total Cell Count [4]: 87
Population Apoptotic (%) [5]: 76%
Population Fragmented Nuclei (%) [5]: 17%
Population Healthy Nuclei (%) [5]: 52%
Population Hoechst High Intensity Objects (%) [5]: 10%
Population Membrane Permeable-Phenotype (%) [5]: 76%
Population Mitochondria Different-Phenotype (%) [5]: 98%
Population Mitotic Cells (%) [5]: 23%
Population Normal (%) [5]: 89%
Population Pyknosed Nuclei (%) [5]: 30%
Total Cell Count [5]: 927
Population Apoptotic (%) [6]: 77%
Population Fragmented Nuclei (%) [6]: 7%
Population Healthy Nuclei (%) [6]: 65%
Population Hoechst High Intensity Objects (%) [6]: 5%
Population Membrane Permeable-Phenotype (%) [6]: 96%
Population Mitochondria Different-Phenotype (%) [6]: 100%
Population Mitotic Cells (%) [6]: 22%
Population Normal (%) [6]: 94%
Population Pyknosed Nuclei (%) [6]: 27%
Population Tubulin-Different-Phenotype (%) [6]: 100%
Total Cell Count [6]: 948
Population Apoptotic (%) [7]: 78%
Population Fragmented Nuclei (%) [7]: 69%
Population Healthy Nuclei (%) [7]: 2%
Population Hoechst High Intensity Objects (%) [7]: 14%
Population Membrane Permeable-Phenotype (%) [7]: 100%
Population Mitochondria Different-Phenotype (%) [7]: 100%
Population Mitotic Cells (%) [7]: 21%
Population Normal (%) [7]: 85%
Population Pyknosed Nuclei (%) [7]: 27%
Population Tubulin-Different-Phenotype (%) [7]: 100%
Total Cell Count [7]: 111
Population Apoptotic (%) [8]: 100%
Population Fragmented Nuclei (%) [8]: 40%
Population Healthy Nuclei (%) [8]: 25%
Population Hoechst High Intensity Objects (%) [8]: 11%
Population Mitotic Cells (%) [8]: 0%
Population Normal (%) [8]: 88%
Population Pyknosed Nuclei (%) [8]: 33%
Total Cell Count [8]: 85
Population Apoptotic (%) [9]: 78%
Population Fragmented Nuclei (%) [9]: 23%
Population Healthy Nuclei (%) [9]: 39%
Population Hoechst High Intensity Objects (%) [9]: 12%
Population Membrane Permeable-Phenotype (%) [9]: 82%
Population Mitochondria Different-Phenotype (%) [9]: 97%
Population Mitotic Cells (%) [9]: 21%
Population Normal (%) [9]: 87%
Population Pyknosed Nuclei (%) [9]: 36%
Population Tubulin-Different-Phenotype (%) [9]: 97%
Total Cell Count [9]: 922
Population Apoptotic (%) [10]: 85%
Population Fragmented Nuclei (%) [10]: 15%
Population Healthy Nuclei (%) [10]: 54%
Population Hoechst High Intensity Objects (%) [10]: 5%
Population Membrane Permeable-Phenotype (%) [10]: 92%
Population Mitochondria Different-Phenotype (%) [10]: 100%
Population Mitotic Cells (%) [10]: 14%
Population Normal (%) [10]: 94%
Population Pyknosed Nuclei (%) [10]: 30%
Population Tubulin-Different-Phenotype (%) [10]: 100%
Total Cell Count [10]: 932
Population Apoptotic (%) [11]: 81%
Population Fragmented Nuclei (%) [11]: 69%
Population Healthy Nuclei (%) [11]: 2%
Population Hoechst High Intensity Objects (%) [11]: 10%
Population Membrane Permeable-Phenotype (%) [11]: 100%
Population Mitochondria Different-Phenotype (%) [11]: 100%
Population Mitotic Cells (%) [11]: 18%
Population Normal (%) [11]: 89%
Population Pyknosed Nuclei (%) [11]: 28%
Population Tubulin-Different-Phenotype (%) [11]: 100%
Total Cell Count [11]: 116
Population Apoptotic (%) [12]: 100%
Population Fragmented Nuclei (%) [12]: 17%
Population Healthy Nuclei (%) [12]: 28%
Population Hoechst High Intensity Objects (%) [12]: 18%
Population Mitochondria Different-Phenotype (%) [12]: 93%
Population Mitotic Cells (%) [12]: 0%
Population Normal (%) [12]: 81%
Population Pyknosed Nuclei (%) [12]: 53%
Total Cell Count [12]: 97

— ChEMBL document CHEMBL4689842, “EUbOPEN Chemogenomics Library wave 1” (2021)
